According to ChEMBL document CHEMBL3797125, “Discovery of GluN2A-Selective NMDA Receptor Positive Allosteric Modulators (PAMs): Tuning Deactivation Kinetics via Structure-Based Design” (J Med Chem, 2016):

Columns and labels:
[1] = tested on: human MDR1 (P-gp); assay: Efflux ratio of permeability from basolateral to apical over apical to basolateral side in MDCK cells expressing human MDR1; format: ADME, cell-based, Canis lupus familiaris; details: dog
[2] = target: T1, Glutamate receptor 2 (Homo sapiens, UniProt P42262); assay: Positive allosteric modulation of human GluA2 AMPAR flop isomer expressed in Dox-inducible cells at 125 uM measured every 5 mins by BD calcium indicator dye based-fluorescence analysis in presence of glutamate; format: cell-based
[3] = target: T2, Glutamate NMDA receptor; GRIN1/GRIN2A (Homo sapiens, UniProt Q05586+Q12879); assay: Positive allosteric modulation of GluN1/GluN2A NMDAR (unknown origin) expressed in Dox-inducible cells at 125 uM measured every 5 mins by BD calcium indicator dye based-fluorescence analysis in presence of glutamate/glycine; format: cell-based
Method in brief: (§1)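 GluN2A-containing NMDAR cell line, harvested, seeded, doxycycline 2 µg/mL overnight with 500 µM ketamine for protection, then washed and loaded with calcium dye for 50 min. Compound added at 2x concentration in 2x EC30 Glu (EC30 set daily from Glu dose-response); saturating Gly throughout; fluorescence recorded over 5 min.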

[4] = target: T1, Glutamate receptor 2; assay: Positive allosteric modulation of human GluA2 AMPAR flip isomer expressed in Dox-inducible cells at 125 uM measured every 5 mins by BD calcium indicator dye based-fluorescence analysis in presence of glutamate; format: cell-based
[5] = target: T2, Glutamate NMDA receptor; GRIN1/GRIN2A; assay: Positive allosteric modulation of GluN1/GluN2A NMDAR (unknown origin) expressed in Dox-inducible cells measured every 5 mins by BD calcium indicator dye based-fluorescence analysis in presence of glutamate/glycine; format: cell-based; method in brief: as §1
[6] = target: T1, Glutamate receptor 2; assay: Positive allosteric modulation of human GluA2 AMPAR flop isomer expressed in Dox-inducible cells measured every 5 mins by BD calcium indicator dye based-fluorescence analysis in presence of glutamate; format: cell-based
[7] = target: T1, Glutamate receptor 2; assay: Positive allosteric modulation of human GluA2 AMPAR flip isomer expressed in Dox-inducible cells measured every 5 mins by BD calcium indicator dye based-fluorescence analysis in presence of glutamate; format: cell-based

T1 sequence (P42262 whole entry): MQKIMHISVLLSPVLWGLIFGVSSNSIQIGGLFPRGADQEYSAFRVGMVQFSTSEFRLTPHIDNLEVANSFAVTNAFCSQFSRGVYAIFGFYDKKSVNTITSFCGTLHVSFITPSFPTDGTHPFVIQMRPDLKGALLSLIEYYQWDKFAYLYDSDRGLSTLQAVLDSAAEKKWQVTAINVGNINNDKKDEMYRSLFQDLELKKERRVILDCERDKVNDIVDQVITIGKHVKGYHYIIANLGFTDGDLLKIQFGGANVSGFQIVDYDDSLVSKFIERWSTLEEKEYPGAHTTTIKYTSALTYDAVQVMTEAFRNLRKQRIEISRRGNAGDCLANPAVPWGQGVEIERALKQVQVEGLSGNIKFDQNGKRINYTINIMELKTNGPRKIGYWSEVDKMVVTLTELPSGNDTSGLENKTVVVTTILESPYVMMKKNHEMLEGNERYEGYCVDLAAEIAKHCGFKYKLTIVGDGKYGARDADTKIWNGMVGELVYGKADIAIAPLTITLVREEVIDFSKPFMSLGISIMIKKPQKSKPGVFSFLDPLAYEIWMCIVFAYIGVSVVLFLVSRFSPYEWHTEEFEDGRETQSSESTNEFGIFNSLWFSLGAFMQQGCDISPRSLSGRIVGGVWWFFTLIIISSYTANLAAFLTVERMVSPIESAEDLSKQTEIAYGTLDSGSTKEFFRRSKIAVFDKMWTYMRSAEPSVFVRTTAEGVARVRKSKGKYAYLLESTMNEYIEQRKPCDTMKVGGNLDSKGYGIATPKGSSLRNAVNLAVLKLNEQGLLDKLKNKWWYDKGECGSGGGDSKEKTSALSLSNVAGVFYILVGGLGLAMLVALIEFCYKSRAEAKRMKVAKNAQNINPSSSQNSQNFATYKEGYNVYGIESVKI

SMILES | efflux ratio [1] | %max [2] [%] | %max [3] [%] | %max [4] [%] | EC50 [5] [nM] | EC50 [6] [nM] | EC50 [7] [nM]
CCNC(=O)c1c(C)sc2nc(CNc3ccc(F)cc3)cc(=O)n12 | 5.8 | 19 | 123 | 8 | 7000 |  | 
Cc1sc2nc(Cc3cccc(C(F)(F)F)c3F)cc(=O)n2c1C1CC1CO (racemic) | 0.51 | 27 | 117 | 57 | 454 | 359 | 1700
Cc1sc2nc(Cn3nc(C(F)(F)F)cc3Cl)cc(=O)n2c1[C@@H]1C[C@H]1CO | 1.3 | 52 | 147 | 85 | 17.7 | 48 | 150
CCN(Cc1cc(=O)n2c(CCCO)c(C)sc2n1)c1ccc(F)cc1 | 1 | 45 | 169 | 37 | 183 | 1500 | 33200
CCNC(=O)c1c(C)sc2nc(C(C)c3cccc(C(F)(F)F)c3F)cc(=O)n12 (racemic) | 2.2 | 8 | 75 | 4 | 3100 |  | 
CCN(Cc1cc(=O)n2c(C(C)C)c(C)sc2n1)c1ccc(F)cc1 | 1.3 | 1 | 129 | 15 | 685 |  | 34400
CCN(Cc1cc(=O)n2c(C3CC3)c(C)sc2n1)c1ccc(F)cc1 | 0.8 | 31 | 168 | 35 | 394 | 9800 | 34000
CCN(Cc1cc(=O)n2c(CO)c(C)sc2n1)c1ccc(F)cc1 | 1.1 | 83 | 153 | 39 | 649 | 1900 | 66300
CCN(Cc1cc(=O)n2c(C(C)(C)O)c(C)sc2n1)c1ccc(F)cc1 | 1 | 5 | 157 | 65 | 63 | 2400 | 12400
Cc1sc2nc(Cc3cccc(C#N)c3F)cc(=O)n2c1C1CC1CO (racemic) | 3.6 | 23 | 160 | 38 | 900 | 1100 | 32600
CCN(Cc1cc(=O)n2c(N3CCOCC3)c(C)sc2n1)c1ccc(F)cc1 | 0.9 | 8 | 69 | 11 | 2200 | 60200 | 75800
CCNC(=O)c1c(C)sc2nc(Cn3nc(C(F)(F)F)cc3C)cc(=O)n12 | 33 | 19 | 128 | 8 | 4900 |  | 
CCNC(=O)c1c(C)sc2nc(Cn3nc(C(F)(F)F)cc3OCC)cc(=O)n12 | 57 | 43 | 144 | 32 | 414 | 9100 | 
CCNC(=O)c1c(C)sc2nc(Cc3cccc(C#N)c3)cc(=O)n12 | 25 | 8 | 71 | 10 | 62200 | 53700 | 32900
CCN(Cc1cc(=O)n2c(C#N)c(C)sc2n1)c1ccc(F)cc1 | 0.9 | 60 | 181 | 13 | 129 | 10700 | 66600
CCNC(=O)c1c(C)sc2nc(Cn3nc(C(F)(F)F)cc3C3CC3)cc(=O)n12 | 2.2 | 60 | 147 | 54 | 536 | 6400 | 
CCCN(Cc1cc(=O)n2c(C(=O)NCC)c(C)sc2n1)c1ccc(F)cc1 | 12.6 | 32 | 171 | 5 | 132 | 48700 | 
CCNC(=O)c1c(C)sc2nc(Cc3cccc(C(F)(F)F)c3F)cc(=O)n12 | 1.8 | 20 | 94 | 9 | 1200 | 29400 | 28300
